From ChEMBL document CHEMBL3352507, “Preparation and antimalarial activity of a novel class of carbohydrate-derived, fused thiochromans” (Eur J Med Chem, 2014)

Key:
[1] = Cytotoxicity against human WI38 cells assessed as cell viability at 10 uM after 48 hrs by SRB assay; assay type: cell-based, WI-38; conditions: read-out: Activity
How it was run: (§1)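 WI-38 fibroblasts (passages 21–50) were seeded at 10 000 cells/well for 24 h, then exposed for 48 h to compound dissolved in DMSO and diluted in medium. Viable cells were fixed with cold 50% trichloroacetic acid and stained with sulforhodamine B. Bound dye was extracted with 10 mM Tris base and read at 540 nm. Viability relative to drug-free cells.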

Plasmodium falciparum [2] = experiment: Antimalarial activity against Plasmodium falciparum 3D7 after 48 hrs by parasite lactate dehydrogenase assay; assay type: functional, organism-based; conditions: 3D7, 48 h
How it was run: (§2)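 Parasite survival read by parasite lactate dehydrogenase (pLDH) assay. Single-concentration prescreen at […]; compounds with 0–15% survival were taken to dose–response. Ten three-fold serial dilutions in triplicate, incubated 48 h in a gassed airtight box, developed with NBT/PES. IC50 from sigmoidal curve of % survival relative to control against log concentration.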

[3] = Cytotoxicity against human WI38 cells assessed as cell viability at 100 uM after 48 hrs by SRB assay; assay type: cell-based, WI-38; conditions: read-out: Activity; how it was run: as §1
[4] = Cytotoxicity against human WI38 cells assessed as cell viability at 0.1 uM after 48 hrs by SRB assay; assay type: cell-based, WI-38; conditions: read-out: Activity; how it was run: as §1
[5] = Cytotoxicity against human WI38 cells after 48 hrs by SRB assay; assay type: cell-based; conditions: WI-38, 48 h
How it was run: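 WI-38 human fetal lung fibroblasts (passages 21–50) in EMEM with 10% FBS, 2 mM L-glutamine and gentamicin, at 37 °C and 5% CO2. Seeded at 10 000 cells/well, grown 24 h, then given compound in DMSO diluted in medium to 5 concentrations for 48 h. Cells were fixed with cold 50% TCA and stained with SRB, and dye was read at 540 nm. IC50 by non-linear regression against untreated controls.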

[6] = Cytotoxicity against human WI38 cells assessed as cell viability at 0.01 uM after 48 hrs by SRB assay; assay type: cell-based, WI-38; conditions: read-out: Activity; how it was run: as §1
[7] = Cytotoxicity against human WI38 cells assessed as cell viability at 1 uM after 48 hrs by SRB assay; assay type: cell-based, WI-38; conditions: read-out: Activity; how it was run: as §1
Plasmodium falciparum [8] = experiment: Antimalarial activity against Plasmodium falciparum FCR3 after 48 hrs by parasite lactate dehydrogenase assay; assay type: functional, organism-based; conditions: FCR3, 48 h; how it was run: as §2

IC50 (Plasmodium falciparum [2]) [µM] | IC50 (Plasmodium falciparum [8]) [µM] | SMILES | viability at 48 h, 10 µM [1] [%] | viability at 48 h, 100 µM [3] [%] | viability at 48 h, 0.1 µM [4] [%] | IC50 [5] [µM] | viability at 48 h, 0.01 µM [6] [%] | viability at 48 h, 1 µM [7] [%]
3.46 | 2.05 | c1ccc(COC[C@H]2O[C@@H]3c4ccccc4SC[C@@H]3[C@@H](OCc3ccccc3)[C@@H]2OCc2ccccc2)cc1 | 85 | 58.1 | 98.6 | > 100 | 100 | 97.6
> 100 | 3.37 | Cc1ccc2c(c1)[C@H]1O[C@H](COCc3ccccc3)[C@@H](OCc3ccccc3)[C@H](OCc3ccccc3)[C@H]1CS2 | 90 | 72.8 | 96.3 | > 100 | 97 | 97
> 100 | 1.73 | COc1ccc2c(c1)[C@H]1O[C@H](COCc3ccccc3)[C@@H](OCc3ccccc3)[C@H](OCc3ccccc3)[C@H]1CS2 | 90.8 | 61 | 95.8 | > 100 | 97 | 93.8
